Screening data deposited in PubChem by Johns Hopkins Ion Channel Center.
Shown are actives, neighbours in structure and some others; about 2.3% of the full set was active somewhere.
TRPC4 PAM: positive allosteric modulators of TRPC4, primary screen, cell-based, mouse TRPC4beta, HEK293 mu-opioid, Fluo-4 calcium; Short transient receptor potential channel 4 (Mus musculus), Q9QUQ5; DAMGO EC20, Fluo-4 Ca2+ flux; stronger effect = higher value; B-score at 10 µM; 0.42% of 310,000 active; AID 2227, 2009;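 active means B-score of calcium response area above 5 SD of library B-scores, with initial fluorescence ratio within 5 SD of library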;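 further: B-score of integrated fluorescence ratio over time as area under calcium response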
Target sequence (Q9QUQ5 whole entry, looked up): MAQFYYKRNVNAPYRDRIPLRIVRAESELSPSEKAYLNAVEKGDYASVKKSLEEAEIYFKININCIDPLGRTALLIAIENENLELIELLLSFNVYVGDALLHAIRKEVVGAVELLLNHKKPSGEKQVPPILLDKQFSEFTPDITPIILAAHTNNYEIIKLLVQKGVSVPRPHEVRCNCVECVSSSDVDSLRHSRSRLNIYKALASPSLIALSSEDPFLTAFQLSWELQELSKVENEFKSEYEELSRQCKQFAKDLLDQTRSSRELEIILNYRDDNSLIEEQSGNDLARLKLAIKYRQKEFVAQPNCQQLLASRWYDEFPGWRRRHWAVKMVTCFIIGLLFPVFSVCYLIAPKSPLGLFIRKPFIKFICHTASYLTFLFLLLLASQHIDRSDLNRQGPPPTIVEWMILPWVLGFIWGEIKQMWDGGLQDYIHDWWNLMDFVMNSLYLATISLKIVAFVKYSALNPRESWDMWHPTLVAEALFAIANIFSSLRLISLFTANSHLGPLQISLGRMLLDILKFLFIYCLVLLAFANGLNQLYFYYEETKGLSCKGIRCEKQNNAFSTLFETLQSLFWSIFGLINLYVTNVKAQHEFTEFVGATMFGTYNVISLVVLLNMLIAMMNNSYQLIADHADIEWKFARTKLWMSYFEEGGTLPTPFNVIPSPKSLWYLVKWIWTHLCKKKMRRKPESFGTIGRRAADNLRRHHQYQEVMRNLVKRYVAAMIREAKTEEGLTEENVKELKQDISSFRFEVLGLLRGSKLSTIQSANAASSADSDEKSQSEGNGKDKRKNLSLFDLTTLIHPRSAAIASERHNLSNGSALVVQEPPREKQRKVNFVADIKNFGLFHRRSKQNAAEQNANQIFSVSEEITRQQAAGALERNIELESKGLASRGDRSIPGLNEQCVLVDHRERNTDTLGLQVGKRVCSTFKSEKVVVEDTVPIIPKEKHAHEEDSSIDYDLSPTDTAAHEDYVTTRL
TRPC6 inhibitor: mouse TRPC6 channel inhibitors, primary screen, cell-based, HEK293, membrane potential dye | Short transient receptor potential channel 6 (Mus musculus), Q61143 | ACh-evoked depolarization; stronger effect = lower value | B-score at 10 µM | 1.1% of 310,000 active;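 active means B-score under library mean minus 3 SD, initial fluorescence not abnormally high, positive integrated signal ratio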;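 further: B-score derived from integrated fluorescence ratio over the kinetic read; more negative B-score means stronger inhibition of depolarization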
TRPC6 activator: mouse TRPC6 channel activators, primary screen, cell-based, HEK293, membrane potential dye | 0.13% of 310,000 active | Short transient receptor potential channel 6 (Mus musculus), Q61143 | AID 2550, 2010 | B-score at 10 µM | HEK293-TRPC6 membrane potential dye fluorescence; stronger effect = higher value;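 active means B-score of the integrated fluorescence ratio above library mean plus 3 SD, and starting fluorescence ratio within library mean plus 5 SD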;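 further: higher score means more depolarization so channel activation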
TRPC4 block: inhibitors of mouse TRPC4 channel, primary screen, Fluo4 calcium, HEK293 TRPC4beta/mu-opioid cells; DAMGO-evoked Fluo4 calcium flux; stronger effect = lower value; B-score at 10 µM; 0.39% of 300,000 active;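 active means B-score over 3 SD under the library average, no early fluorescence shift, positive overall ratio signal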
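Material: HEK293 cells with stable TRPC4beta plus mu-opioid receptor expression; probe or stimulus: DAMGO in two steps, submaximal then maximal; technique: Fluo4 calcium fluorescence by kinetic imaging, 5 s 1 Hz baseline; measure: integrated fluorescence ratio relative to baseline, converted to per-well B score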
TRPC4 act: activators of mouse TRPC4 channel, primary screen, Fluo4 calcium, HEK293 TRPC4beta/mu-opioid cells; Short transient receptor potential channel 4 (Mus musculus), Q9QUQ5; Fluo4 calcium fluorescence; stronger effect = higher value; B-score at 10 µM; 0.49% of 310,000 active;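 active means B-score above 5 SD of library B-scores, and initial fluorescence ratio not above library mean plus 5 SD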;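 further: positive B-score marks a calcium rise read as TRPC4 activation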
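Test system: HEK293 cells stably co-expressing mouse TRPC4beta and mu-opioid receptor | Schedule: Fluo4 dye loading 45 min at room temperature, 110 s recording | Measured by: Kinetic Fluo4 calcium fluorescence, 5 s baseline at 1 Hz | Evaluation: B score of integrated ratio | Controls: Buffer (low) and maximal DAMGO (high)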
TRPC4 sel inh 2: second check of whether TRPC6 inhibitors also affect mouse TRPC4; 42% of 920 active; inhibition, % at 10 µM; HEK293 TRPC4/MOR, membrane potential dye fluorescence; channel activated by saturating DAMGO dose; shares compounds with TRPC6 inhibitor;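 active means compounds whose fluorescence signal differed from control wells by over 3 SD, either direction, in both duplicate plates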
TRPC4 spec: mouse TRPC4 modulation by TRPC6 hits, confirmation, selectivity assay for TRPC6 inhibitor project, cell-based, HEK293 TRPC4/mu-opioid, membrane potential dye; shares compounds with TRPC6 inhibitor; membrane potential fluorescence; activity change, negative = inhibition, % at 10 µM; 61% of 920 active;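 active means rise or fall in signal beyond 3 SD of buffer-only wells in both replicate plates, either sign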;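 further: integrated kinetic ratio of fluorescence range over baseline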
HEK293 MPD ctr 2-1: nonspecific membrane potential effects, parental HEK293, confirmation, counter-screen for TRPC6 inhibitor project, cell-based, second counter screen. AID 2779, 2010. parental HEK293 membrane potential dye fluorescence; maximal acetylcholine challenge after compound addition. signal change vs control, % at 10 µM. 31% of 920 active. shares compounds with TRPC6 inhibitor;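 active means membrane potential signal moving either way by over 3 SD of the maximum-effect control, in both duplicate plates, meaning non-specific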
HEK293 MPD ctr-1: membrane potential modulation in parental HEK293, confirmation, counter-screen for TRPC6 inhibitor project, cell-based. parental HEK293 membrane potential dye fluorescence. membrane potential signal change, % at 10 µM. AID 2780, 2010. 60% of 920 active. shares compounds with TRPC6 inhibitor;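 active means membrane potential signal shifting up or down by more than 3 SD of buffer-only wells, on both duplicate plates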
HEK293 MPD ctr-2: parental HEK293 membrane potential modulation, confirmation, counter-screen for TRPC6 modulator project, cell-based; shares compounds with TRPC6 inhibitor; membrane potential dye fluorescence; membrane potential signal change, % at 10 µM; 51% of 2,400 active;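 active means membrane potential signal moves up or down beyond 5 SD from buffer-only wells, on both duplicate plates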
HEK293 MPD ctr 2-2: second check of TRPC6 modulator effects in parental HEK293 cells; shares compounds with TRPC6 inhibitor; membrane potential dye fluorescence; after compound, maximal acetylcholine stimulation; inhibition, % at 10 µM; 14% of 2,400 active;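 active means membrane potential signal drops by more than 5 SD from the mean control signal, in both duplicate plates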;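 further: plate controls were acetylcholine ECmax control wells for no effect and buffer only wells for full effect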
TRPC4 ctr mod: TRPC4 modulation by TRPC6 hit compounds, confirmation, selectivity assay for TRPC6 modulator project, cell-based, HEK293 TRPC4/mu-opioid, membrane potential dye, mouse; 69% of 2,400 active; membrane potential fluorescence; shares compounds with TRPC6 inhibitor; percent change from control (negative = decrease, positive = increase), % at 10 µM; AID 488927, 2010;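 active means membrane potential signal moved up or down beyond 5 SD of buffer control wells, in both duplicate plates, actives on both sides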;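 further: plate controls were assay buffer wells for no effect and DAMGO maximal-effect wells for full effect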
TRPC4/MOR inh 2: second selectivity test of TRPC6 modulators against mouse TRPC4 | shares compounds with TRPC6 inhibitor | HEK293 TRPC4/mu-opioid, membrane potential dye fluorescence; stimulated with maximal-effect DAMGO | inhibition, % at 10 µM | 55% of 2,400 active | AID 488928;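 active means drop in membrane potential signal beyond 5 SD of the control wells in both duplicate plates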;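 further: TRPC4 counter screen for TRPC6 hits run under conditions tuned for TRPC6 not TRPC4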
TRPC6 inh conf: mouse TRPC6 channel inhibitors, confirmation, HEK293 cells, membrane potential dye, duplicate; inhibition, % at 10 µM; shares compounds with TRPC6 inhibitor; AID 488960, 2010; 43% of 3,300 active; ACh-evoked depolarization;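 active means fluorescence ratio falls more than 5 SD below the full-stimulation control mean, in both duplicate runs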;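 further: integrated fluorescence ratio of peak minus minimum over baseline after agonist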
TRPC6 act conf: mouse TRPC6 channel activators, confirmation, HEK293 cells, membrane potential dye, duplicate; activation, % at 10 µM; 11% of 2,800 active; AID 488961, 2010; HEK293-TRPC6 membrane potential dye fluorescence, FDSS; shares compounds with TRPC6 inhibitor;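 active means ratio signal rise beyond 5 SD above unstimulated control wells' mean, seen in both duplicate runs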;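 further: plate controls were buffer EC0 wells for no effect and acetylcholine ECmax response for full effect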
Numbers without * were called inactive.

Results for CC(=O)c1c(C)nc2ccccc2c1N ?
TRPC4 PAM: inactive; TRPC6 inhibitor: -5.24*; TRPC6 activator: inactive; TRPC4 block: inactive; TRPC4 act: inactive; HEK293 MPD ctr-2: -195.0%*; HEK293 MPD ctr 2-2: inactive; TRPC4 ctr mod: -31.5%*; TRPC4/MOR inh 2: inactive; TRPC6 inh conf: inactive; TRPC6 act conf: inactive

How did CCCNC(=O)Cn1c(=O)/c(=C\c2ccc(-c3ccc([N+](=O)[O-])cc3)o2)s/c1=C\C(=O)C(C)(C)C do in these assays?
TRPC4 PAM: inactive; TRPC6 inhibitor: inactive; TRPC6 activator: 32.5*; TRPC4 block: inactive; TRPC4 act: inactive; HEK293 MPD ctr-2: 977.5%*; HEK293 MPD ctr 2-2: inactive; TRPC4 ctr mod: 274.0%*; TRPC4/MOR inh 2: inactive; TRPC6 inh conf: inactive; TRPC6 act conf: 281.0%*

Results for CCCCS/C(=C(/C#N)C(N)=O)c1cc2c([nH]1)CCCC2 ?
TRPC4 PAM: inactive; TRPC6 inhibitor: -5.71*; TRPC6 activator: inactive; TRPC4 block: inactive; TRPC4 act: inactive; HEK293 MPD ctr-2: inactive; HEK293 MPD ctr 2-2: inactive; TRPC4 ctr mod: 11.0%*; TRPC4/MOR inh 2: inactive; TRPC6 inh conf: 54.5%*; TRPC6 act conf: inactive

What do the screens show for `CCOc1cc(/C=C2\CCCc3c2nc2ccccc2c3C(=O)O)ccc1OC`?
TRPC4 PAM: inactive; TRPC6 inhibitor: inactive; TRPC6 activator: inactive; TRPC4 block: inactive; TRPC4 act: inactive

Results for CC1(NC(=O)NCc2ccccc2)CCS(=O)(=O)C1 (stereo not given) ?
TRPC4 PAM: inactive; TRPC6 inhibitor: inactive; TRPC6 activator: inactive; TRPC4 block: inactive; TRPC4 act: inactive

What do the screens show for `Cc1ccc(S(=O)(=O)N(Cc2ccc(Cl)cc2)c2ccccc2C(=O)NCc2ccco2)cc1`?
TRPC4 PAM: inactive; TRPC6 inhibitor: inactive; TRPC6 activator: inactive; TRPC4 block: inactive; TRPC4 act: inactive

Results for CCOC(=O)c1c(C)n(-c2ccc(OC)cc2)c2ccc(O)c(CN(C)C)c12 ?
TRPC4 PAM: inactive; TRPC6 inhibitor: -8.84*; TRPC6 activator: inactive; TRPC4 block: inactive; TRPC4 act: inactive; TRPC4 sel inh 2: 46.0%*; TRPC4 spec: -17.5%*; HEK293 MPD ctr 2-1: inactive; HEK293 MPD ctr-1: -286.0%*; TRPC6 inh conf: 60.3%*; TRPC6 act conf: inactive

How did O=C(c1cc2nc(-c3ccco3)cc(C(F)(F)F)n2n1)N1CCN(Cc2ccccc2)CC1 do in these assays?
TRPC4 PAM: inactive; TRPC6 inhibitor: -6.65*; TRPC6 activator: inactive; TRPC4 block: inactive; TRPC4 act: inactive; TRPC4 sel inh 2: inactive; TRPC4 spec: 5.7%*; HEK293 MPD ctr 2-1: 227.0%*; HEK293 MPD ctr-1: 2.3%*; TRPC6 inh conf: inactive; TRPC6 act conf: inactive

What do the screens show for `Cc1ccc(Cn2c(=N)c(C(=O)NCc3ccco3)cc3c(=O)n4ccccc4nc32)cc1`?
TRPC4 PAM: inactive; TRPC6 inhibitor: -5.02*; TRPC6 activator: inactive; TRPC4 block: inactive; TRPC4 act: 48*; HEK293 MPD ctr-2: inactive; HEK293 MPD ctr 2-2: inactive; TRPC4 ctr mod: -32.5%*; TRPC4/MOR inh 2: 38.5%*; TRPC6 inh conf: 36.5%*; TRPC6 act conf: inactive

What do the screens show for `Cc1ccc2nc(NCCCN3CCOCC3)c(C=NCCCN3CCOCC3)c(=O)n2c1`?
TRPC4 PAM: inactive; TRPC6 inhibitor: -8.91*; TRPC6 activator: inactive; TRPC4 block: inactive; TRPC4 act: inactive; HEK293 MPD ctr-2: -350.5%*; HEK293 MPD ctr 2-2: 79.5%*; TRPC4 ctr mod: -66.5%*; TRPC4/MOR inh 2: 53.0%*; TRPC6 inh conf: 63.5%*; TRPC6 act conf: inactive

Results for C=CCNC(=S)NNC(=O)c1ccc(OCCC)cc1 ?
TRPC4 PAM: inactive; TRPC6 inhibitor: inactive; TRPC6 activator: inactive; TRPC4 block: inactive; TRPC4 act: inactive

Results for C/C(=N\Nc1ccc(C(=O)O)cc1)c1ccc(S(=O)(=O)NCc2ccco2)cc1 ?
TRPC4 PAM: inactive; TRPC6 inhibitor: inactive; TRPC6 activator: inactive; TRPC4 block: inactive; TRPC4 act: inactive

Results for COc1ccc(-c2cc(C(F)(F)F)n3nc(C(=O)N4CCN(C(=O)c5ccco5)CC4)cc3n2)cc1 ?
TRPC4 PAM: inactive; TRPC6 inhibitor: inactive; TRPC6 activator: inactive; TRPC4 block: inactive; TRPC4 act: inactive
